Measured values from ChEMBL document CHEMBL2062389, “Novel Cyclopropyl-Indole Derivatives as HIV Non-Nucleoside Reverse Transcriptase Inhibitors” (ACS Med Chem Lett, 2012).

Columns and labels:
[1] = test system: Human immunodeficiency virus 1; assay: Antiviral activity against Human immunodeficiency virus 1 infected in human 293T cells assessed as inhibition of viral replication after 48 hrs by luminescence analysis; format: functional, organism-based; conditions: Human immunodeficiency virus 1, HEK-293T
Procedure, shortened: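 Single-cycle, nonreplicative phenotypic assay against wild-type HIV-1, using virus-like particles made with an HIV-1 retroviral vector system. Compounds incubated with 293T cells and VLPs for 48 h. Inhibition quantified by luminescence and reported as IC50 (μM).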

[2] = Cytotoxicity against human 293T cells after 48 hrs by colorimetric analysis; format: cell-based; conditions: HEK-293T cells

SMILES	IC50 [1] [µM]	CC50 at 48 h [2] [µM]
O=C(O)c1[nH]c2ccc(Cl)cc2c1C1(c2ccccc2)CC1	28.5	92.3
CCOC(=O)c1[nH]c2ccc(Cl)cc2c1C1(c2ccccc2)CC1	0.085	30.3
CCOC(=O)c1[nH]c2ccc(Cl)cc2c1C1(C)CC1	2.25	44.3
NC(=O)c1[nH]c2ccc(Cl)cc2c1C1(c2cccs2)CC1	0.121	25.6
OCc1[nH]c2ccc(Cl)cc2c1C1(c2cccs2)CC1	14.4	36.6
Cc1ccnc2c1NC(=O)c1cccnc1N2C1CC1 [NEVIRAPINE]	0.087	–

The next lines start with results.

IC50 [1] [µM]	SMILES	CC50 at 48 h [2] [µM]
0.065	CCOC(=O)c1[nH]c2ccc(Cl)cc2c1C1(c2cccs2)CC1	67.1
0.096	NC(=O)c1[nH]c2ccc(Cl)cc2c1C1(c2ccccc2)CC1	14.2
0.066	CCOC(=O)c1[nH]c2ccc(Br)cc2c1C1(c2ccccc2)CC1	24.5
48.2	O=C(O)c1[nH]c2ccc(Cl)cc2c1C1(c2cccs2)CC1	140
8.25	OCc1[nH]c2ccc(Cl)cc2c1C1(c2ccccc2)CC1	34.1
